Results published in ChEMBL document CHEMBL2034859, “Simple, fast and efficient synthesis of β-keto esters from the esters of heteroaryl compounds, its antimicrobial study and cytotoxicity towards various cancer cell lines” (Bioorg Med Chem Lett, 2012).
Values after ≈ are worked out from the molar mass of the structure shown.

Key:
PANC-1 = test: Cytotoxicity against human PANC1 cells at 10 uM after 48 hrs by WST-1 assay; type: functional
Method in brief: (§1)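 Cells from ATCC, grown in DMEM with 10% heat-inactivated FBS at 37 °C in humidified 5% CO2. Log-phase cells seeded at 5 × 10^3 cells/well and left to recover overnight, then exposed to varying compound concentrations for 48 h. Controls received medium with 0.2% DMSO vehicle. CCK-8 ([…]) reagent added at 5 µL/well for 2 h, then absorbance read.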

Calu-1 = test: Cytotoxicity against human Calu1 cells at 10 uM after 48 hrs by WST-1 assay; type: functional
Method in brief: (§2)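 Cells from ATCC were grown in DMEM with 10% heat-inactivated FBS at 37 °C in 5% CO2. Log-phase cells were seeded at 5 × 10^3 per well and left to recover overnight. They were then exposed to a range of compound concentrations for 48 h, with 0.2% DMSO as the vehicle control. CCK-8 (WST) reagent was added for 2 h and absorbance was measured.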

ACHN = test: Cytotoxicity against human ACHN cells at 10 uM after 48 hrs by WST-1 assay; type: functional; method in brief: as §2
NCI-H460 = test: Cytotoxicity against human NCI-H460 cells at 10 uM after 48 hrs by WST-1 assay; type: functional; method in brief: as §1
HCT-116 = test: Cytotoxicity against human HCT116 cells at 10 uM after 48 hrs by WST-1 assay; type: functional; method in brief: as §2
Talaromyces marneffei [1] = test: Antifungal activity against Penicillium marneffei after 3 to 4 days by disc diffusion method; type: functional
Staphylococcus aureus [2] = test: Antibacterial activity against Staphylococcus aureus ATCC 25923 after 24 hrs by disc diffusion method; type: functional
Method in brief: (§3)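 Disc diffusion susceptibility test. The Klebsiella pneumoniae strain was a recultured isolate, not an ATCC stock.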

Talaromyces marneffei [3] = test: Antifungal activity against Penicillium marneffei after 3 to 4 days; type: functional
[4] = system: Trichophyton mentagrophytes; test: Antifungal activity against Trichophyton mentagrophytes after 3 to 4 days; type: functional
Method in brief: (§4)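 Compounds were dissolved in DMSO and tested by serial plate dilution. Activity was read as the diameter of the inhibition zone, with ciclopiroxolamine as the reference standard. Penicillium marneffei and Trichophyton mentagrophytes were recultured isolates.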

Pseudomonas aeruginosa [5] = test: Antibacterial activity against Pseudomonas aeruginosa ATCC 27853 after 24 hrs; type: functional; conditions: ATCC 27853, 24 h
Staphylococcus aureus [6] = test: Antibacterial activity against Staphylococcus aureus ATCC 25923 after 24 hrs; type: functional; conditions: ATCC 25923, 24 h
Aspergillus fumigatus [7] = test: Antifungal activity against Aspergillus fumigatus NCIM 902 after 3 to 4 days; type: functional; method in brief: as §4
Aspergillus flavus [8] = test: Antifungal activity against Aspergillus flavus NCIM 524 after 3 to 4 days by serial plate dilution method
Aspergillus fumigatus [9] = test: Antifungal activity against Aspergillus fumigatus NCIM 902 after 3 to 4 days by disc diffusion method; type: functional
Escherichia coli [10] = test: Antibacterial activity against Escherichia coli ATCC 25922 after 24 hrs by disc diffusion method; type: functional; method in brief: as §3
Klebsiella pneumoniae [11] = test: Antibacterial activity against Klebsiella pneumoniae after 24 hrs by disc diffusion method; type: functional; method in brief: as §3
[12] = system: Trichophyton mentagrophytes; test: Antifungal activity against Trichophyton mentagrophytes after 3 to 4 days by disc diffusion method; type: functional
Pseudomonas aeruginosa [13] = test: Antibacterial activity against Pseudomonas aeruginosa ATCC 27853 after 24 hrs by disc diffusion method; type: functional; method in brief: as §3
Aspergillus flavus [14] = test: Antifungal activity against Aspergillus flavus NCIM 524 after 3 to 4 days; type: functional
Klebsiella pneumoniae [15] = test: Antibacterial activity against Klebsiella pneumoniae after 24 hrs; type: functional
Escherichia coli [16] = test: Antibacterial activity against Escherichia coli ATCC 25922 after 24 hrs; type: functional; conditions: ATCC 25922, 24 h

Row | Compound | Activity (PANC-1) | Activity (Calu-1) | Activity (ACHN) | Activity (NCI-H460) | Activity (HCT-116) | further results
1 | CCOC(=O)CC(=O)c1cnc2ccccc2c1 | 26% | 23% | 20% | 20% | 28% | 
2 | CCOC(=O)CC(=O)c1cccc2sc(Br)nc12 | 27% | 19% | 31% | 14% | 39% | inhibition zone (IZ) (Talaromyces marneffei [1]): 17 mm; inhibition zone (IZ) (Staphylococcus aureus [2]): 21 mm; MIC (Talaromyces marneffei [3]): 12.5 µg/mL (≈ 38.1 µM); MIC [4]: 12.5 µg/mL (≈ 38.1 µM); MIC (Pseudomonas aeruginosa [5]): 6.25 µg/mL (≈ 19 µM); MIC (Staphylococcus aureus [6]): 6.25 µg/mL (≈ 19 µM); MIC (Aspergillus fumigatus [7]): 12.5 µg/mL (≈ 38.1 µM); inhibition zone (IZ) (Aspergillus flavus [8]): 19 mm; inhibition zone (IZ) (Aspergillus fumigatus [9]): 18 mm; inhibition zone (IZ) (Escherichia coli [10]): 22 mm; inhibition zone (IZ) (Klebsiella pneumoniae [11]): 23 mm; inhibition zone (IZ) [12]: 17 mm; inhibition zone (IZ) (Pseudomonas aeruginosa [13]): 22 mm; MIC (Aspergillus flavus [14]): 12.5 µg/mL (≈ 38.1 µM); MIC (Klebsiella pneumoniae [15]): 6.25 µg/mL (≈ 19 µM); MIC (Escherichia coli [16]): 6.25 µg/mL (≈ 19 µM)
3 | CCOC(=O)CC(=O)c1sc(Cl)nc1C | 29% | 32% | 37% | 24% | 48% | 
4 | CCOC(=O)CC(=O)c1cnccn1 | 27% | 16% | 34% | 20% | 30% | 
5 | CCOC(=O)CC(=O)c1ccncn1 | 35% | 12% | 15% | 13% | 20% | 
6 | CCOC(=O)CC(=O)c1nccc2ccccc12 | 35% | 30% | 30% | 34% | 26% | inhibition zone (IZ) (Talaromyces marneffei [1]): 18 mm; inhibition zone (IZ) (Staphylococcus aureus [2]): 22 mm; MIC (Talaromyces marneffei [3]): 12.5 µg/mL (≈ 51.4 µM); MIC [4]: 12.5 µg/mL (≈ 51.4 µM); MIC (Pseudomonas aeruginosa [5]): 6.25 µg/mL (≈ 25.7 µM); MIC (Staphylococcus aureus [6]): 6.25 µg/mL (≈ 25.7 µM); MIC (Aspergillus fumigatus [7]): 12.5 µg/mL (≈ 51.4 µM); inhibition zone (IZ) (Aspergillus flavus [8]): 15 mm; inhibition zone (IZ) (Aspergillus fumigatus [9]): 18 mm; inhibition zone (IZ) (Escherichia coli [10]): 19 mm; inhibition zone (IZ) (Klebsiella pneumoniae [11]): 22 mm; inhibition zone (IZ) [12]: 17 mm; inhibition zone (IZ) (Pseudomonas aeruginosa [13]): 20 mm; MIC (Aspergillus flavus [14]): 12.5 µg/mL (≈ 51.4 µM); MIC (Klebsiella pneumoniae [15]): 6.25 µg/mL (≈ 25.7 µM); MIC (Escherichia coli [16]): 6.25 µg/mL (≈ 25.7 µM)
7 | CCOC(=O)CC(=O)c1nccn1C | 35% | 30% | 30% | 14% | 11% | 
8 | CCOC(=O)CC(=O)c1cccnc1 | 35% | 30% | 30% | 19% | 30% | 
9 | CCOC(=O)CC(=O)c1ccncc1 | 10% | 12% | 31% | 10% | 39% | 
10 | CCOC(=O)CC(=O)c1cn(C(=O)OC(C)(C)C)c2ccccc12 | 23% | 20% | 30% | 39% | 33% | 
11 | CCOC(=O)CC(=O)c1nccn1CCOC | 26% | 24% | 21% | 14% | 28% | 
12 | CCOC(=O)C(C)C(=O)c1nccc2ccccc12 (stereo not drawn) | 30% | 20% | 25% | 19% | 24% | 
13 | CCOC(=O)CC(=O)c1ccccn1 | 27% | 22% | 25% | 36% | 21% | 
14 | Cc1cc(C2CCCCC2)n(O)c(=O)c1.NCCO [CICLOPIROX OLAMINE] |  |  |  |  |  | inhibition zone (IZ) (Talaromyces marneffei [1]): 23 mm; MIC (Talaromyces marneffei [3]): 6.25 µg/mL; MIC [4]: 3.12 µg/mL; MIC (Aspergillus fumigatus [7]): 6.25 µg/mL; inhibition zone (IZ) (Aspergillus flavus [8]): 27 mm; inhibition zone (IZ) (Aspergillus fumigatus [9]): 26 mm; inhibition zone (IZ) [12]: 27 mm; MIC (Aspergillus flavus [14]): 3.12 µg/mL
15 | O=C(O)c1cn(C2CC2)c2cc(N3CCNCC3)c(F)cc2c1=O [CIPROFLOXACIN] |  |  |  |  |  | inhibition zone (IZ) (Staphylococcus aureus [2]): 23 mm; MIC (Pseudomonas aeruginosa [5]): 6.25 µg/mL (≈ 18.9 µM); MIC (Staphylococcus aureus [6]): 6.25 µg/mL (≈ 18.9 µM); inhibition zone (IZ) (Escherichia coli [10]): 32 mm; inhibition zone (IZ) (Klebsiella pneumoniae [11]): 23 mm; inhibition zone (IZ) (Pseudomonas aeruginosa [13]): 28 mm; MIC (Klebsiella pneumoniae [15]): 6.25 µg/mL (≈ 18.9 µM); MIC (Escherichia coli [16]): 6.25 µg/mL (≈ 18.9 µM)
